Like-named read-outs stand apart in the source and are kept apart here. Each block holds one molecule with its values, some of them ahead of it.
Columns and labels:
[1] = Dynamic light scattering particle size; assay type: physicochemical
Procedure, shortened: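 LUVs (POPC or egg sphingomyelin) were made by drying the chloroform stock under nitrogen, hydrating in 10 mM sodium phosphate pH 7.4, doing 5–7 freeze-thaw cycles, and extruding 10× through 100 nm membranes (25°C POPC, 45°C eSM). For sHDL, 5.0 mg/mL lipid and peptide solutions were mixed 1:1 wt/wt (~3.75:1 molar). Samples were diluted to 1.0 mg/mL peptide, and intensity- and volume-weighted distributions were read at 25°C.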

[2] = Lipid solubilization assay; assay type: physicochemical; conditions: 5.0 mg/mL LUVs in 10 mM sodium phosphate buffer pH 7.4, before addition of 22A peptide
Procedure, shortened: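 Phospholipid (POPC or egg sphingomyelin) chloroform stock was dried under nitrogen and hydrated in 10 mM sodium phosphate, pH 7.4. It then went through 5–7 freeze-thaw cycles and was extruded 10 times through 100 nm membranes, at 25°C for POPC and 45°C for eSM. The 5.0 mg/mL LUV suspension was read for turbidity as UV absorbance at 600 nm on a microplate spectrophotometer.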

[3] = cited from earlier work
[4] = Gel permeation chromatography; assay type: physicochemical
Procedure, shortened: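 Test peptide alone in buffer, no phospholipid, at 1, 5 and 10 mg/mL; one condition also incubated at 50°C. Analysed by size-exclusion GPC on a TSK G3000SWx column (7.8 mm×30 cm), eluted with PBS at 1.0 mL/min at ambient temperature, UV detection at 220 nm. Molecular weight was assigned from retention time.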

[5] = target: the molecule itself; assay: SEC + other: dynamic light scattering
[6] = lipid LUV + 22A 1:1 wt/wt incubated 24 hr at 25°C
[7] = as restated in Results, no reference given
[8] = 22A 1 mg/mL in buffer without phospholipid, after incubation at 50°C
[9] = 22A in buffer without phospholipid, before dissociation

LUV diameter ([1]; extruded LUVs, 5.0 mg/mL solutions, before addition of 22A peptide): 120 nm
DLS volume (distribution, %): LUV [1, 6]: 0.1%
DLS volume (distribution, %): sHDL [1, 6]: 99.9%
DLS intensity (size, nm): LUV ([1]; lipid LUV + 22A 1:1 wt/wt incubated 24 hr at 25°C, remaining liposomes): 137.3 nm
DLS volume (distribution, %): sHDL ([1]; lipid LUV + 22A 1:1 wt/wt incubated 24 hr at 37°C): 100%
DLS volume (distribution, %): sHDL ([1]; lipid LUV + 22A 1:1 wt/wt incubated 24 hr at 50°C): 100%
UV 600 nm absorbance (turbidity) of LUV solution [2]: 0.26
Molecule: CCCCCCCC/C=C\CCCCCCCC(=O)O[C@H](COC(=O)CCCCCCCCCCCCCCC)COP(=O)([O-])OCC[N+](C)(C)C [POPC, 1-palmitoyl-2-oleoyl-sn-glycero-3-phosphocholine]
transition temperature (Tm) [3, 7]: −2 °C
transition temperature (Tm) [3]: −2 °C

GPC retention time of monomeric peptide [4, 8]: 14.9 min
molecular weight corresponding to GPC retention time, monomeric peptide [4, 8]: ~ 2500 Da
association state of peptide without lipid ([4]; 22A in buffer without phospholipid, 1, 5 and 10 mg/mL, initial, GPC and DLS): self-associated
GPC retention time of self-associated peptide [4, 9]: 9.6 min
molecular weight corresponding to GPC retention time, self-associated peptide [4, 9]: ~ 145,000 Da
Molecule: PVLDLFRELLNELLEALKQKLK [22A]

Molecule: synthetic sphingomyelin [sSM]
transition temperature (Tm) [3, 7]: approximately 40 °C

Molecule: PVLDLFRELLNELLEALKQKLK [ESP-24218 peptide (22A), ApoA-I-mimetic peptide]
binding result [5]: binds
